Experimental findings from ChEMBL document CHEMBL1154534, “Ultrasound promoted synthesis of 2-imidazolines in water: a greener approach toward monoamine oxidase inhibitors” (Bioorg Med Chem Lett, 2009) are described below.

Assay [1] deals with T1, Amine oxidase [flavin-containing] B (Rattus norvegicus, UniProt P19643).
T1 sequence (P19643 whole entry): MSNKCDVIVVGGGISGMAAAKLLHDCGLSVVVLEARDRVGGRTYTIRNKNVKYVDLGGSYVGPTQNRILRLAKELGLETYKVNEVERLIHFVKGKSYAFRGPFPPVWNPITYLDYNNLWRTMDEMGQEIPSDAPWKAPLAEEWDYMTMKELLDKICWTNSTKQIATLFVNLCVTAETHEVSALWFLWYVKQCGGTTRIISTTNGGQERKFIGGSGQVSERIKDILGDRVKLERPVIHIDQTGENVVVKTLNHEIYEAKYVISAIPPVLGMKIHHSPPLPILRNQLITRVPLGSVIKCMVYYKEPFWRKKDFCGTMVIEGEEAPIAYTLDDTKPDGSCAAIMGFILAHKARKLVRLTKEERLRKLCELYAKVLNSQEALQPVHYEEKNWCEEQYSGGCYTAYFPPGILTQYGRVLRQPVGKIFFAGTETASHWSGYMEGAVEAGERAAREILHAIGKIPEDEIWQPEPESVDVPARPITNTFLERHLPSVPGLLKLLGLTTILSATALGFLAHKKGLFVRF
Put plainly: Binding affinity to MAOB imidazoline binding site in rat brain mitochondrial homogenate assessed as 4-hydroxyquinoline production by spectrophotometry. It is filed as tissue-based. The method, boiled down: (§1)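 Rat brain mitochondrial homogenates, with protein measured by Bradford. Fractions were preincubated for 5 min at 37 °C with 250 nM selegiline (MAO-A assay) or 250 nM clorgyline (MAO-B assay). Compounds were added in DMSO, followed 5 min later by kynuramine at its KM for each isoform. Incubation ran 30 min at 37 °C and was stopped with trichloroacetic acid, then centrifuged. 4-Hydroxyquinoline was read at 314 nm, or by fluorescence (ex 315/em 380 nm) if compounds interfered.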

In assay [2] the target is T2, Amine oxidase [flavin-containing] A (Rattus norvegicus, UniProt P21396).
T2 sequence (P21396 whole entry): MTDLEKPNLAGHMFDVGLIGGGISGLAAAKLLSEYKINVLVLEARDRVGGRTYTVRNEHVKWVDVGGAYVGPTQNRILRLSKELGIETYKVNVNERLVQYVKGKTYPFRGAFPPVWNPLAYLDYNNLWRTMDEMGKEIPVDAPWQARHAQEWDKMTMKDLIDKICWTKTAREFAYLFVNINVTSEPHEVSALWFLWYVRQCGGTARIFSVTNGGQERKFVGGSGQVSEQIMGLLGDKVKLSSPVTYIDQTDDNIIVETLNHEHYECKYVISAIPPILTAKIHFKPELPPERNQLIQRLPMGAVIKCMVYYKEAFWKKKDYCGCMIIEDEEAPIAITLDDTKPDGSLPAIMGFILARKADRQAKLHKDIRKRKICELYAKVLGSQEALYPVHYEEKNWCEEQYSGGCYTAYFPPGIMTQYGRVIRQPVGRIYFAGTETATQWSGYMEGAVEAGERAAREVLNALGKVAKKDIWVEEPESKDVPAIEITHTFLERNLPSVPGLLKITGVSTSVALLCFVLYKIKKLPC
Put plainly: Binding affinity to MAOA imidazoline binding site in rat brain mitochondrial homogenate assessed as 4-hydroxyquinoline production by spectrophotometry. The assay is classed as tissue-based. The method, boiled down:
as §1

The species named for assay [3] is Rattus norvegicus. Put plainly: Selectivity index, ratio of Ki rat for MAOA to Ki for rat MAOB.
The species named for assay [4] is Rattus norvegicus. Put plainly: Selectivity index, ratio of Ki rat for MAOB to Ki for rat MAOA.

With `c1ccc2cc(C3=NCCN3)ccc2c1` [BENAZOLINE], the Ki in assay [1] stood at 1.49 µM; in assay [2] it was 13.9 µM. The Ratio Ki in the assay listed under Rattus norvegicus [3] amounted to 9.32.

For `COc1ccc(C2=NCCN2)cc1OC`, the figures for the inhibition constant Ki in assay [1] and in assay [2] were 1000 µM and 13.6 µM, respectively. The Ratio Ki in the assay filed under Rattus norvegicus [4] stood at 73; in the assay listed under Rattus norvegicus [3], 0.013.

Regarding `Clc1ccc(C2=NCCN2)cc1`, the Ki came out at 5.35 µM in assay [1] and 166 µM in assay [2]. Moreover, the Ratio Ki in the assay listed under Rattus norvegicus [3] came out at 31.1.

As for `Cc1ccc(C2=NCCN2)cc1`, the values for the Ki in assay [1] and in assay [2] were 13.1 µM and 102 µM, respectively. Further, the Ratio Ki in the assay filed under Rattus norvegicus [3] came out at 7.79.

As to `Clc1ccccc1C1=NCCN1`, the results for the Ki in assay [1] and in assay [2] were 24.6 µM and more than 1000 µM, respectively. For the same molecule, in the assay listed under Rattus norvegicus [3], the Ratio Ki is more than 40.7.

For the molecule `c1coc(C2=NCCN2)c1`, the Ki in assay [1] and in assay [2] was more than 1000 µM each time.

As to `c1ccc2nc(C3=NCCN3)ccc2c1`, in assay [1], the IC50 turned out to be 13.3 µM and the Ki worked out at 5.32 µM. For the same molecule, in assay [2], the IC50 was found to be 12.7 µM and the Ki is 4.86 µM. Also, the Ratio Ki in the assay listed under Rattus norvegicus [3] is 0.91.

For the molecule `COc1cc(C2=NCCN2)cc(OC)c1OC`, the inhibition constant Ki stood at 1000 µM in assay [1] and 114 µM in assay [2]. Further, in the assay filed under Rattus norvegicus [3], the Ratio Ki was found to be 0.114.

Consider `O=C(Oc1ccc(C2=NCCN2)cc1)c1ccccc1`, for which the Ki was found to be 1.38 µM in assay [1] and 12.8 µM in assay [2]. Also, the Ratio Ki in the assay listed under Rattus norvegicus [3] was found to be 9.27.

On to `COc1ccc(C2=NCCN2)cc1`, for which the Ki in assay [1] amounted to 32.7 µM; in assay [2], 15.8 µM. Further, the Ratio Ki in the assay listed under Rattus norvegicus [3] was 0.48.

As to `O=[N+]([O-])c1ccc(C2=NCCN2)cc1`, the Ki is more than 1000 µM in assay [1] and 181 µM in assay [2]. Moreover, the Ratio Ki in the assay listed under Rattus norvegicus [3] is less than 0.181.

Turning to `c1ccc(C2=NCCN2)cc1`, the Ki worked out at 21.3 µM in assay [1] and 28.8 µM in assay [2]. The Ratio Ki in the assay filed under Rattus norvegicus [3] is 1.35.

Regarding `c1ccc2oc(C3=NCCN3)cc2c1`, in assay [1], the IC50 amounted to 9.1 µM and the Ki came out at 3.63 µM. Besides, in assay [2], the IC50 was determined as 65 µM and the Ki came out at 24.9 µM.

For the molecule `Clc1ccc(C2=NCCN2)c(Cl)c1`, the Ki in assay [1] was 3.98 µM; in assay [2] it was 28.8 µM. In the assay listed under Rattus norvegicus [3], the Ratio Ki was 10.5.

On to `c1ccc(C2=NCCN2)nc1`, for which the Ki was 25.3 µM in assay [1] and more than 1000 µM in assay [2]. In addition, the Ratio Ki in the assay listed under Rattus norvegicus [3] is more than 39.5.

Take `O=[N+]([O-])c1cccc(C2=NCCN2)c1`: the Ki in assay [1] was 19.3 µM; in assay [2], more than 1000 µM. The Ratio Ki in the assay listed under Rattus norvegicus [3] was more than 51.9.

For orientation: Ki means the equilibrium dissociation constant of an inhibitor or competing ligand from its target. What is called IC50 is the point on the concentration scale where inhibition reaches its midpoint.
